Reference: ChEMBL document CHEMBL2202980, “Anti-viral activity of (-)- and (+)-usnic acids and their derivatives against influenza virus A(H1N1)2009” (Bioorg Med Chem Lett, 2012)

How the values were obtained:
[1] = Selectivity index, ratio of CTD50 for MDCK cells to ED50 for influenza virus A/California/07/09 (H1N1) pdm09; assay type: toxicity, cell-based; conditions: dog, read-out: Selectivity Index
Influenza A virus = assay: Antiviral activity against Influenza virus A/California/07/09 (H1N1) pdm09 infected in MDCK cells after 48 hrs followed by incubated in chicken erythrocytes for 1 hr by hemagglutinination based end-point dilution method; assay type: functional, Influenza A virus (A/California/07/2009(H1N1)); conditions: read-out: ED50 (the source's name)
Procedure, shortened: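 MDCK cells were pretreated for 1 h at 37 °C with serial twofold compound dilutions in MEM containing 2 mM arginine, 2 mM glutamine and trypsin. They were then infected and cultured at 36 °C for 48 h. Supernatant was mixed with 1% chicken erythrocytes for 1 h at room temperature. Titer was read as the end-point dilution giving hemagglutination in 50% of wells. ED50 is the concentration halving virus production versus untreated control.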

[2] = Cytotoxicity against MDCK cells after 48 hrs by MTT assay; assay type: cell-based, Canis lupus familiaris; conditions: dog, read-out: CTD50
Procedure, shortened: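 MDCK monolayers were grown in MEM with 5% fetal calf serum and washed with serum-free MEM. They were exposed to serial twofold dilutions from 5 mg/ml DMSO stocks for 48 h at 37 °C. CTD50 was derived from this.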

RAW264.7 [3] = assay: Antiinflammatory activity in mouse RAW264.7 cells assessed as inhibition of LPS-induced iNOS protein synthesis; assay type: functional, cell-based
RAW264.7 [4] = assay: Antiinflammatory activity in mouse RAW264.7 cells assessed as inhibition of LPS-induced TNFalpha level; assay type: functional, cell-based
[5] = Selectivity index, ratio of cytotoxicity against human CEM cells to Antiviral activity against HIV1 RF; assay type: toxicity, cell-based, CCRF-CEM; conditions: read-out: Selectivity Index

| Structure (SMILES) | selectivity ratio [1] | EC50 (Influenza A virus; Influenza A virus, pdm09, MDCK) [µM] | CC50 at 48 h [2] [µM] | EC50 (Influenza A virus) [µM] | IC50 (RAW264.7 [3]) [µM] | IC50 (RAW264.7 [4]) [µM] | selectivity ratio [5] |
| --- | --- | --- | --- | --- | --- | --- | --- |
| CC(=O)c1c(O)c(C)c(O)c2c1OC1=Cc3c(c(C)nn3-c3ccccc3)C(=O)[C@@]12C | 12.4 | 62.2 | 769 |  |  |  |  |
| CC(=O)c1c(O)c(C)c(O)c2c1OC1=Cc3c(c(C)nn3-c3ccccc3)C(=O)[C@]12C | 9 | 57.8 | 522 |  |  |  |  |
| CC(=O)c1c(O)c(C)c(O)c2c1OC1=Cc3c(c(C)nn3-c3ccccc3)[C@@H](O)[C@@]12C | 13.2 | 6 | 78.9 |  |  |  |  |
| CC(=O)c1c(O)c(C)c(O)c2c1OC1=Cc3c(c(C)nn3-c3ccccc3)[C@@H](O)[C@]12C | 6.8 | 10.5 | 71.8 |  |  |  |  |
| CC(=O)c1c(O)c(C)c(O)c2c1OC1=CC(=O)/C(=C(/C)NCC(F)(F)C(F)F)C(=O)[C@@]12C | 19.4 | 1.6 | 31.1 |  |  |  |  |
| CC(=O)c1c(O)c(C)c(O)c2c1OC1=CC(=O)/C(=C(/C)NCC(F)(F)C(F)F)C(=O)[C@]12C | 10.2 | 38.9 | 397 |  |  |  |  |
| CC[N+](C)(CC)CCN/C(C)=C1\C(=O)C=C2Oc3c(C(C)=O)c(O)c(C)c(O)c3[C@@]2(C)C1=O | 21.9 | 5.5 | 121 |  |  |  |  |
| CC[N+](C)(CC)CCN/C(C)=C1\C(=O)C=C2Oc3c(C(C)=O)c(O)c(C)c(O)c3[C@]2(C)C1=O | 2.7 | 12.5 | 34.2 |  |  |  |  |
| CC(=O)c1c(O)c(C)c(O)c2c1OC1=CC(=O)/C(=C(/C)NCC(=O)O)C(=O)[C@@]12C | 6 |  | 67.3 | 11.2 |  |  |  |
| CC(=O)c1c(O)c(C)c(O)c2c1OC1=CC(=O)/C(=C(/C)NCC(=O)O)C(=O)[C@]12C | 18.4 |  | 197 | 10.7 |  |  |  |
| CC(=O)c1c(O)c(C)c(O)c2c1OC1=CC(=O)/C(=C(/C)NCCC(=O)O)C(=O)[C@@]12C | 23.5 | 6.9 | 162 |  |  |  |  |
| CC(=O)c1c(O)c(C)c(O)c2c1OC1=CC(=O)/C(=C(/C)NCCC(=O)O)C(=O)[C@]12C | 1 | 400 | 400 |  |  |  |  |
| CC(=O)c1c(O)c(C)c(O)c2c1OC1=CC(=O)/C(=C(/C)Nc3ccc(F)cc3)C(=O)[C@@]12C | 8.8 | 23.6 | 208 |  |  |  |  |
| CC(=O)c1c(O)c(C)c(O)c2c1OC1=CC(=O)/C(=C(/C)Nc3ccc(F)cc3)C(=O)[C@]12C | 3.9 | 90.4 | 350 |  |  |  |  |
| CC(=O)c1c(O)c(C)c(O)c2c1OC1=CC(=O)/C(=C(/C)Nc3ccc(Cl)cc3)C(=O)[C@@]12C | 6.9 | 25.1 | 172 |  |  |  |  |
| CC(=O)c1c(O)c(C)c(O)c2c1OC1=CC(=O)/C(=C(/C)Nc3ccc(Cl)cc3)C(=O)[C@]12C | 11.7 | 13.1 | 153 |  |  |  |  |
| CC(=O)c1c(O)c(C)c(O)c2c1OC1=CC(=O)/C(=C(/C)Nc3ccc(Br)cc3)C(=O)[C@@]12C | 9.6 | 20.2 | 193 |  |  |  |  |
| CC(=O)c1c(O)c(C)c(O)c2c1OC1=CC(=O)/C(=C(/C)Nc3ccc(Br)cc3)C(=O)[C@]12C | 5.1 | 30.4 | 154 |  |  |  |  |
| CC(=O)c1c(O)c(C)c(O)c2c1OC1=CC(=O)/C(=C(/C)Nc3cccc(F)c3)C(=O)[C@@]12C | 4.8 | 12.7 | 61.3 |  |  |  |  |
| CC(=O)c1c(O)c(C)c(O)c2c1OC1=CC(=O)/C(=C(/C)Nc3cccc(F)c3)C(=O)[C@]12C | 8.8 | 4 | 35.3 |  |  |  |  |
| CC(=O)c1c(O)c(C)c(O)c2c1OC1=CC(=O)/C(=C(/C)Nc3cccc(Br)c3)C(=O)[C@@]12C | 3.2 | 10.4 | 33.6 |  |  |  |  |
| CC(=O)c1c(O)c(C)c(O)c2c1OC1=CC(=O)/C(=C(/C)Nc3cccc(Br)c3)C(=O)[C@]12C | 10 | 9.8 | 97.8 |  |  |  |  |
| CC(=O)C1=C(O)C=C2O[C@]34O[C@@]3(C(C)=O)C(=O)C(C)=C(O)[C@]4(O)[C@@]2(C)C1=O | 37.3 | 5.1 | 190 |  |  |  |  |
| CC(=O)C1=C(O)C=C2O[C@]34O[C@@]3(C(C)=O)C(=O)C(C)=C(O)[C@]4(O)[C@]2(C)C1=O | 8 | 27.7 | 221 |  |  |  |  |
| CC(=O)C1=C(O)C=C2Oc3c(C(C)=O)c(O)c(C)c(O)c3[C@@]2(C)C1=O [(+)-USNIC ACID] | 5.9 |  | 305 | 51.7 | 4.7 | 12.8 | 3 |
| CC(=O)C1=C(O)C=C2Oc3c(C(C)=O)c(O)c(C)c(O)c3[C@]2(C)C1=O [(-)-USNIC ACID] | 14.4 | 14.5 | 209 |  |  |  |  |
| NC(=O)c1ncn([C@@H]2O[C@H](CO)[C@@H](O)[C@H]2O)n1 [RIBAVIRIN] | > 81 | 24.6 | > 2000 |  |  |  |  |
| CC(N)C12CC3CC(CC(C3)C1)C2 (configuration not stated) [RIMANTADINE] | 5 | 56.9 | 284 |  |  |  |  |
